The record followed here is PubChem BioAssay AID624079 (The Scripps Research Institute Molecular Screening Center, 2012).

The assay has as its target metallo-beta-lactamase VIM-2 (Pseudomonas aeruginosa). Description: VIM-2 metallo-beta-lactamase inhibitors, late-stage follow-up, biochemical, absorbance, probe candidates and analogs (AID 624079). The note with it: purified VIM-2, nitrocefin hydrolysis, epi-absorbance. A digest of the protocol: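 system = purified VIM-2 enzyme | doses = dilution series with 60 µM top concentration | times = 15 min preincubation, 25 min nitrocefin hydrolysis, 25 °C, EDTA stop | measured by = hydrolysis product quenching plate fluorescence, 480 nm excitation, 530 nm emission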

Values joined by “and” are separate entries in the source; they are usually repeats but may differ in a detail not shown here. Identical values can stand only once.

A word on the IC50: it is the midpoint of a concentration-inhibition curve. With `CN1CCN(NC(=O)CN2C(=O)/C(=C/c3c(Cl)ccc(Cl)c3Cl)SC2=S)CC1`, the IC50 is 0.548 µM.

Consider `CN1CCN(NC(=O)CN2C(=O)/C(=C/c3c(Cl)cccc3Cl)SC2=S)CC1`, for which the IC50 was 3.98 µM and 4.55 µM.
